Screening data as filed in PubChem.
Lung fibro prol: blocks proliferation of human lung fibroblasts; LL 47 human lung fibroblast viability, ATP luminescence; active compounds read low; actives 1.1% (n = 85,000); viability, % at 10 µM;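 active = viability at or below 50% in the single dose screen; inactive = viability above 50%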;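 also: compound exposure lasted 72 h before the ATP readout; 100% = median luminescence of untreated cell-only wells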
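Assay system: human lung fibroblast line LL 47, low passage. Input: 1,150 fibroblasts seeded per well. Times: overnight cell rest, 72 h compound treatment at 37 °C. Evaluation: % viability of median cell-only signal. Technique: luminescent ATP detection, CellTiter-Glo. Control set: cell-only wells, no compound.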
H69AR growth 86K: blocks growth of human H69AR lung tumor cells; actives 6% (n = 85,000); viability, % at 10 µM; AID 598; H69AR lung tumor viability, ATP luminescence, 72 h; active compounds read low;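 active = viability at or below 40%; inactive = viability above 40%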;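 also: multidrug resistant small cell line overexpressing MRP-1 efflux transporter; 100% = mean luminescence of untreated control wells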
HUVEC inhibit: human endothelial cell proliferation inhibition; actives 1.1% (n = 86,000); viability, % at 10 µM (by protocol); HUVEC proliferation, CellTiter-Glo luminescence, 72 h; active compounds read low;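 active = viability at or below 30%; inactive = viability above 30%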;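 also: 100% = median luminescence of DMSO-only cell control wells on each plate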
Pyk2 oligo antag: antagonists of human Pyk2 oligomerization; AID 1347419; actives 0.83% (n = 99,000); z-score (the deposit names both 25 µM and 10 µM); Q293 cells, Pyk2 FERM NanoBiT luminescence; active compounds read low; Q14289;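 active = Z-score of -3 or lower, scaled per plate to the spread of control and sample wells; inactive = z-score above -3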;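 also: negative z-score means lost luminescence so less FERM oligomerization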
bCat KO growth: beta-catenin-lacking colon tumor cell growth suppression; HCT116 beta-catenin knockout viability, CellTiter-Glo, 60 h; active compounds read low; viability, % at 10 µM; actives 1.5% (n = 140,000);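 active = viability at or under a set limit, the compound median less 4 SD, cut at about 6% in these data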;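 also: 0% = Hyamine 1622 control at 20 µM and 100% = untreated cell control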
HCT116 PTEN-null: PTEN-deleted cell growth suppression. HCT116 PTEN-null viability, CellTiter-Glo, 60 h; active compounds read low. viability, % at 10 µM. actives 1.2% (n = 140,000). AID 827;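 active = viability at or below a set limit, 4 SD under the median of all tested compounds, cut at about 3.7% in these data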;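 also: PTEN knockout HCT116 line with beta catenin targeted HCT116 as companion control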
* = called active by the depositor. Only a selection was taken, and hits are over-represented in it overall.

What do the screens show for `CCN(CC(=O)Nc1ccc2c(c1)OCO2)Cc1nc2ccccc2c(=O)[nH]1`?
Lung fibro prol: 95; H69AR growth 86K: 82; HUVEC inhibit: 80; Pyk2 oligo antag: 0.69; bCat KO growth: 88; HCT116 PTEN-null: 103

Results for O=C(CSc1nc2ncc(Br)cc2[nH]1)Nc1ccc2c(c1)OCO2 ?
Lung fibro prol: 104; H69AR growth 86K: 2.5*; HUVEC inhibit: 75; Pyk2 oligo antag: -0.35; bCat KO growth: 84; HCT116 PTEN-null: 95

Results for Cc1cccc(Nc2nc(-c3c(C)nc4ccccn34)cs2)c1 ?
Pyk2 oligo antag: -1.7; bCat KO growth: 36; HCT116 PTEN-null: 40

What do the screens show for `CC(C)(C)c1ccc(C(=O)CC(=O)c2cc(Cl)ccc2O)cc1`?
Lung fibro prol: 46*; H69AR growth 86K: 25*; HUVEC inhibit: 7.6*; Pyk2 oligo antag: -1.2; bCat KO growth: 29; HCT116 PTEN-null: 24

What do the screens show for `CCCCC(=O)Nc1cc(NC(=O)CC)ccc1Cl`?
Lung fibro prol: 94; H69AR growth 86K: 86; HUVEC inhibit: 85; Pyk2 oligo antag: 0.33; bCat KO growth: 105; HCT116 PTEN-null: 93

How did C=CCOc1ccc2c(c1)C(=NO)c1cc(OCC=C)ccc1-2 do in these assays?
Lung fibro prol: 95; H69AR growth 86K: 34*; HUVEC inhibit: 71; Pyk2 oligo antag: -1.5; bCat KO growth: 44; HCT116 PTEN-null: 43

How did CCN(CC)c1ccc(NC(=O)c2cc(Cl)ccc2OC)cc1 do in these assays?
Lung fibro prol: 74; H69AR growth 86K: 48; HUVEC inhibit: 31; Pyk2 oligo antag: -0.76; bCat KO growth: 64; HCT116 PTEN-null: 67

How did O=C(COc1ccc(Cl)cc1Cl)NN=C1CCCCC1 do in these assays?
bCat KO growth: 82; HCT116 PTEN-null: 99

How did CCCn1c(=N)n(CC(O)COc2cccc(C)c2)c2ccccc21 (stereo not drawn) do in these assays?
Lung fibro prol: 84; H69AR growth 86K: 45; HUVEC inhibit: 87; Pyk2 oligo antag: 0.39; bCat KO growth: 2.6*; HCT116 PTEN-null: 3.2*

What do the screens show for `CN1CCN(c2nc(-c3ccccc3)cc(C(F)(F)F)n2)CC1`?
Lung fibro prol: 86; H69AR growth 86K: 49; HUVEC inhibit: 88; Pyk2 oligo antag: -1.1; bCat KO growth: 99; HCT116 PTEN-null: 94

Results for CCC(C)(C(=O)NC1CCCC1)N(C(=O)c1ccccn1)c1ccc(C)cc1 (stereo not drawn) ?
Lung fibro prol: 108; H69AR growth 86K: 94; HUVEC inhibit: 110; Pyk2 oligo antag: 0.46; bCat KO growth: 95; HCT116 PTEN-null: 100

Results for COc1ccccc1C1/C(=C(\O)c2c(C)nc3c(C)cccn23)C(=O)C(=O)N1CCCN(C)C (stereo not drawn) ?
Lung fibro prol: 94; H69AR growth 86K: 88; HUVEC inhibit: 89

Results for CCOc1ccc(NC(=O)CSc2nc3[nH]ncc3c(=O)n2-c2ccccc2OC)cc1 ?
Pyk2 oligo antag: 0.25; bCat KO growth: 83; HCT116 PTEN-null: 89

Results for O=C1c2ccccc2C(=O)C1c1nccc2ccccc12 ?
Pyk2 oligo antag: -0.46; bCat KO growth: 5.0*; HCT116 PTEN-null: 8

Results for NC(=O)c1c(NC(=O)c2ccccc2)sc2c1CCc1ccccc1-2 ?
Lung fibro prol: 68; H69AR growth 86K: 26*; HUVEC inhibit: 80; Pyk2 oligo antag: -2.7; bCat KO growth: 80; HCT116 PTEN-null: 58

Results for Cc1ccc(-c2nn(C)c(=O)c3ccccc23)cc1CO ?
Pyk2 oligo antag: 1.1; bCat KO growth: 93; HCT116 PTEN-null: 99

Results for COc1ccc(-c2nnc(Nc3nc4c(OC)cccc4s3)o2)c(OC)c1 ?
Lung fibro prol: 50; H69AR growth 86K: 33*; HUVEC inhibit: 20*; Pyk2 oligo antag: -1.3; bCat KO growth: 3.7*; HCT116 PTEN-null: 6

How did COc1ccc(C(=O)NC(NC(=O)c2ccc(OC)c(OC)c2)c2ccccc2F)cc1OC do in these assays?
bCat KO growth: 85; HCT116 PTEN-null: 109

What do the screens show for `O=C(N/N=C/c1ccc([N+](=O)[O-])o1)c1ccc(O)cc1`?
bCat KO growth: 3.2*; HCT116 PTEN-null: 5

What do the screens show for `Nc1nc(NCC2CCCO2)nc(Nc2ccccc2)c1[N+](=O)[O-]` (stereo not drawn)?
Pyk2 oligo antag: -1.3; bCat KO growth: 77; HCT116 PTEN-null: 84
